FN deposition inh – fibronectin deposition inhibition | AID 743247 | AH1F fibroblasts, Alexa488-fibronectin deposition fluorescence, overnight | actives 0.086% (n = 350,000) | inhibition, % at 12.6 µM;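 active = mean inhibition across replicates of 30% or more, regardless of how many single replicates reach that level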
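Assay system: AH1F fibroblast monolayer, labelled fibronectin deposition. Amount: 10000 cells per well. Also added: labelled fibronectin 24 nM. Compound: single-point pinned compound. Incubation: cell attachment 1 h, compound and FN exposure overnight. Detection: fluorescence after three HBSS washes, excitation 485 nm, emission 525 nm. Read-out: inhibition of fibronectin deposition signal.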
Ecoli rRNA inh – inhibits bacterial ribosomal RNA function over humanized ribosomes; E. coli WT GFP vs humanized-ribosome RFP mutants, fluorescence, 24 h; active compounds read low; DMSO median 0, no signal -100; GFP signal change (wild-type ribosome), % (no concentration beside the values); actives 1.6% (n = 350,000); AID 720706;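 active = significant combined selectivity score with lowered wild-type GFP, culture density cut under 30%, mutant RFP and density less affected; inactive = any of these conditions unmet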
FGF22 binding – binders of recombinant human FGF22 by thermal shift; SYPRO orange fluorescence; percent of sucrose octasulfate shift, DMSO zero; actives 1.5% (n = 340,000); activity (Tm shift, normalised), % at 9.99 µM; AID 651658; Q9HCT0;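 active = mean Tm shift, scaled 0 neutral to 100 positive control, at about 1.3% or above, every replicate too, limit read from the data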
Target sequence (Q9HCT0 whole entry, looked up): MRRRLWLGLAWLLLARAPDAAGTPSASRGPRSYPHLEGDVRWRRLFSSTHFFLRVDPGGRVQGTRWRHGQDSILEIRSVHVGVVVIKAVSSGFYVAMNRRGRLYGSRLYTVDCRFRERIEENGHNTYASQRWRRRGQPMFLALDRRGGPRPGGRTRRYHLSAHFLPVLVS
SIRT5 block – blocks human SIRT5 desuccinylation of peptide; AID 652115; Q9NXA8; Purified SirT5, succinyl-peptide AMC, trypsin-coupled fluorescence; inhibition, % at 15 µM; actives 1.1% (n = 330,000); in the data active = inhibition above about 15%
Target sequence (Q9NXA8 whole entry, looked up): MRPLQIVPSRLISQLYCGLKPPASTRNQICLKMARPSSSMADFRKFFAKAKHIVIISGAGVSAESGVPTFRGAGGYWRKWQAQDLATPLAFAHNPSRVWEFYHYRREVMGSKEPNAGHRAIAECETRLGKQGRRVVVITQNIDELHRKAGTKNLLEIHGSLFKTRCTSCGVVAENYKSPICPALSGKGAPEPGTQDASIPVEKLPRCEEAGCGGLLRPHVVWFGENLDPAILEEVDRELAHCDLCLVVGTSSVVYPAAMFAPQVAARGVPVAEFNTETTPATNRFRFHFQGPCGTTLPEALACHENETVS
E-selectin induc – induces E-selectin expression in human endothelial cells | AID 686992 | activation, % at 7.58 µM | HUVEC E-selectin immunofluorescence imaging; normalized: neutral wells 0, TNF-alpha wells 100 | actives 0.37% (n = 260,000) | P16581;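 active = mean E-selectin-positive cell signal at least 10% of the positive control, reached in at least 60% of replicates, without over 20% cell loss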
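Assay system: HUVEC primary endothelial cells. Input: 3,000 HUVEC seeded per well. Doses: one compound dose added by pin transfer. Read-out basis: % PE-positive cells. Benchmarks: TNF-alpha high, DMSO low. Detection: immunofluorescence imaging. Buffer or medium: EGM-2, gelatin.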
Statin myotox sup – suppressors of simvastatin-induced myotoxicity in C2C12 myotubes; actives 0.78% (n = 330,000); rescue of ATP level, % at 7.49 µM; ATP luminescence, 48 h; scaled: DMSO 0, geranylgeraniol control 100;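 active = mean ATP rescue above about 67%, or every replicate alone reaching that limit, limit read from the data, passing the limit was not always enough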;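 note: myotubes were challenged with 10 µM simvastatin during compound exposure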
Numbers stand for hits; – = inactive; · = not tested or not shown; + = active, no number. A selection: hits, their analogues and other compounds. The true share with any hit is near 4%.

SMILES	FN deposition inh	Ecoli rRNA inh	FGF22 binding	SIRT5 block	E-selectin induc	Statin myotox sup
O=C(N[C@H]1C=C[C@H](CC(=O)N2CCOCC2)O[C@@H]1CO)c1ccc2c(c1)OCO2	·	–	–	–	–	–
CCOCCCNC(=O)CCc1nnc2n(CCC(C)C)c(=O)c3ccccc3n12	–	–	–	–	–	–
C=CCn1c(COc2cccc(C)c2)nnc1SCn1nnc2ccccc2c1=O	–	-43	–	–	·	–
O=C(Nc1cccc(Cl)c1N1CCOCC1)c1ccc([N+](=O)[O-])o1	–	–	–	–	·	97
O=C(CSc1nnc(-c2ccccc2)n1-c1ccccc1)c1ccc[nH]1	33	·	·	·	–	·
C#CCSc1cc(C(F)(F)F)nc(-c2ccccn2)n1	–	–	–	20	–	·
CN1[C@H](CO)[C@@H]2c3ccccc3N(C(=O)C3CCOCC3)C[C@@H]21	·	–	–	–	–	–
O=C(NC(=S)N1CCN(c2nc(-c3ccccc3)cs2)CC1)c1cncc(Br)c1	–	–	43.3	–	–	–
COc1cccc(/C=C/C(=O)OCC(=O)NCCC2=CCCCC2)c1OC	–	–	–	–	·	–
C[C@H]1CN([C@@H](C)CO)C(=O)CCCn2nncc2CO[C@H]1CN(C)Cc1ccc(C(F)(F)F)cc1	–	–	·	·	–	–
CC(C)C[C@H](NC(=O)c1[nH]cnc1C(=O)N[C@@H](Cc1ccccc1)C(=O)OCc1ccccc1)C(=O)OCc1ccccc1	–	–	–	·	–	136.8
CCCN(C)C[C@@H]1Oc2ncc(C#Cc3ccc(OC)cc3)cc2C(=O)N([C@@H](C)CO)C[C@@H]1C	–	–	–	–	–	–
COc1ccc(C(=O)OCC(=O)c2ccc(F)cc2)cc1OC	–	-22	–	–	–	–
COC(=O)c1c(NC(=O)CSc2ccccc2N)sc(C)c1C	–	–	43	–	·	–
COc1ccc(CNc2ccc(C)c(C)c2)c(OC)c1OC	–	-20.2	–	–	–	·
O=C(C[C@@H]1C=C[C@@H](NC(=O)C2CCC2)[C@@H](CO)O1)NCC1CC1	–	–	–	–	–	–
O=C(COC(=O)C12CC3CC(CC(Br)(C3)C1)C2)Nc1c(F)cccc1F	–	-27	–	–	·	–
Cc1nc(N2CCOCC2)c2cc(-c3ccccc3)sc2n1	·	·	·	·	·	–
C[C@@H]1CN([C@@H](C)CO)C(=O)c2cccc(N(C)C)c2O[C@H]1CN(C)Cc1ccc2c(c1)OCO2	–	–	–	·	–	–
O=C(Nc1ccccc1)N[C@@H]1CC[C@@H](CCn2cc(-c3ccccc3F)nn2)O[C@H]1CO	·	–	·	–	–	·
N/C(=N\OC(=O)/C=C/c1ccccc1)c1cccnc1	–	–	43	–	–	·
C[C@@H]1CCCCO[C@H](CN(C)CC2CC2)[C@H](C)CN([C@@H](C)CO)C(=O)c2cc(NC(=O)NC3CCCCC3)ccc2O1	·	–	–	–	–	·
COCC(=O)Nc1ccc(Br)c(C)c1	·	–	–	–	·	–
CCC(=O)N1CC2(C1)[C@H](c1ccccc1)[C@@H](CO)N2C(=O)NC(C)C	·	–	–	–	–	·
O=C(COc1cc2oc(=O)c3c(c2cc1Cl)CCC3)NCCCn1ccnc1	–	-17	–	–	·	–
SMILES	FN deposition inh	Ecoli rRNA inh	FGF22 binding	SIRT5 block	E-selectin induc	Statin myotox sup
COCC(=O)Nc1ccc2c(c1)OC[C@H](C)N(C(=O)c1ccncc1)C[C@@H](C)[C@@H](OC)CN(C)C2=O	–	–	–	–	–	–
Cc1cccc(-c2nnc3n2N=C(c2ccccc2)CS3)c1	+	·	·	·	·	–
CCNC(=O)COC(=O)/C=C/c1cccc([N+](=O)[O-])c1	–	–	43	–	–	·
COc1cccc(-c2ccc([C@@H]3[C@@H](CO)N4C(=O)CN(C(=O)C5CC5)C[C@@H]34)cc2)c1	–	–	·	–	–	·
COc1ccc(S(=O)(=O)N2c3ccccc3OCC2C)cc1 (configuration not stated)	–	–	·	–	·	·
N#C[C@H]1[C@H](c2ccccc2)[C@H](CO)N1C(=O)CN1CCOCC1	·	·	–	–	·	–
CC1(C(=O)NNC(=O)C2CCCCC2)CC1(Cl)Cl (configuration not stated)	–	-26.9	–	–	–	·
